Source: PubChem BioAssay
GPR7 antag: antagonists of human GPR7 (neuropeptides B/W receptor 1). P48145. GPR7-expressing cells, fluorescence antagonist assay. inhibition, % at 4.4 µM. actives 1.1% (n = 290,000). AID 1861; in the data active means inhibition above about 16%, passing the limit was not always enough;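 further: cells stimulated with the agonist NPW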
Target sequence (P48145 whole entry, looked up): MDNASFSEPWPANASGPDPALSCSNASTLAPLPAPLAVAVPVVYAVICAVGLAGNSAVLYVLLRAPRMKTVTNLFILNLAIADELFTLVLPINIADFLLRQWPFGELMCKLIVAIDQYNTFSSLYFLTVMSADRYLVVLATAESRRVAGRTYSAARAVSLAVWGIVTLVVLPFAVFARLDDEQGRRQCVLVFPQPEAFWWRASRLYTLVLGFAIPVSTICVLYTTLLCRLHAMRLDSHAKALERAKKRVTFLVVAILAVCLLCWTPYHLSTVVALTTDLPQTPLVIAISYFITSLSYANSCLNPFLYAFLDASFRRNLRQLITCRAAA
OX1R antag-1: OX1R (human) antagonism; AID 485270; actives 1.8% (n = 330,000); inhibition, % at 6.6 µM; OX1R-expressing cells, FRET antagonist read-out; in the data active means inhibition mostly above about 38%, no sharp cut-off; inactive means mostly below about 40%
CHO parental Ca: counter-screen: ATP calcium response change in parental CHO cells | parental CHO-K1, ATP-induced calcium, Fluo-8 fluorescence | inhibition, % at 5.6 µM | actives 0.63% (n = 330,000) | AID 463079;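 active means inhibition above that plate's mean sample inhibition plus 3 SD, cut at about 26% in these data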
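Material – parental CHO cells · Reagent – ATP stimulus · Compound – single nominal dose of 5.6 µM per compound · Detection – Fluo-8 fluorescence · Read-out basis – percent inhibition of calcium signal · Controls – ATP-challenged DMSO wells low, unchallenged DMSO wells high · Repeats – no replicates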
MPTP inh: permeability transition pore inhibition; isolated mouse mitochondria, Ca2+ swelling absorbance, 30 min; inhibition, % at 10 µM; actives 1.4% (n = 360,000); AID 602449;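 active means inhibition of 50% or more, scaled per plate between neutral and stimulator controls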
OX1R antag-2: antagonists of human orexin 1 receptor | O43613 | CHO/OX1R cells, Fluo-8 calcium fluorescence, orexin A | inhibition, % at 5 µM | actives 0.43% (n = 330,000) | AID 434989;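 active means inhibition above its plate's threshold, mean inhibition of all tested compounds on the plate plus 3 SD, cut at about 37% in these data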
Of the large screens only hits and unclear results are named; the others gave an inactive call. Only some compounds are listed: those with a hit (about 3.8% of all), similar ones and a draw of the others.

O=C(CSc1ncnc2sc(-c3ccccc3)cc12)NC1CCS(=O)(=O)C1 (configuration not stated)	none
Cc1ccc(Nc2nc(N)nc(CN3CCCCCC3)n2)c(C)c1	GPR7 antag 20
CC(=O)N1CCN(C2=NC(=O)/C(=C\c3cccs3)S2)CC1	OX1R antag-1 41
Clc1ccc2[nH]c3c(N4CCC5(CC4)OCCO5)ncnc3c2c1	OX1R antag-1 82 (no result: MPTP inh)
O=C(NCc1cccc(CNC(=O)C(=O)NCc2ccco2)c1)C(=O)NCc1ccco1	CHO parental Ca 33
O=C(C1CC(=O)N(c2ccc(Cl)cc2)C1)N1CCC(c2nc3ccccc3[nH]2)CC1 (configuration not stated)	none (no result: GPR7 antag)
Cc1cc(C)c2cc(C#N)c(NCCCN)nc2c1	none (no result: GPR7 antag, OX1R antag-1, CHO parental Ca, OX1R antag-2)
COc1ccc(CNc2ccc([N+](=O)[O-])cc2C)cc1	CHO parental Ca 38
O=C(NC1CCSc2ccccc21)c1cccc(OC(F)F)c1 (configuration not stated)	none
COc1ccc(CCC(=O)N/N=C(\C)c2ccc3c(c2)OCO3)cc1	none
CCOC(=O)C1(C)CCN1C(=O)c1cc(F)cc(F)c1 (configuration not stated)	none (no result: GPR7 antag, OX1R antag-1, CHO parental Ca, OX1R antag-2)
O=C(Nc1ccccc1C(F)(F)F)c1cc(-c2cccc(O)c2)on1	CHO parental Ca 51.4
CC(C)NC(=O)c1sc2nc3c(c(-c4cccs4)c2c1N)CN(C)CC3	OX1R antag-1 60
Cc1nc(SCc2nc3ccccc3[nH]2)c2oc3ccccc3c2n1	OX1R antag-1 79
CCC(=O)Nc1ccc(NC(=O)c2oc3ccccc3c2C)cc1	OX1R antag-1 47
CCn1cc(C(=O)N2CCN(c3ccccn3)CC2)c(=O)c2cc(S(=O)(=O)N(C)C3CCCCC3)ccc21	none
COc1ccc(Cl)cc1NC(=O)COC(=O)C1=NNC(=O)CC1	none (no result: GPR7 antag)
O=C(O)c1ccc(C(=O)c2ccc3c(c2)C(=O)N(CCO)C3=O)cc1	OX1R antag-1 74
Cc1ccc(Cl)cc1N1CCN(C(=O)c2ccc(NS(=O)(=O)c3c(C)noc3C)cc2)CC1	CHO parental Ca 44
COCCN1CCN(C(=O)c2ccc3c(c2)S(=O)(=O)c2ccccc2C3=O)CC1	OX1R antag-1 66 (no result: GPR7 antag, MPTP inh)
COCCn1c(SCC(=O)N2CCc3ccccc3C2)nc2ccccc2c1=O	OX1R antag-1 72
NC(=O)c1sc2nc3c(c(-c4cccs4)c2c1N)CCCC3	none (no result: OX1R antag-1, CHO parental Ca, MPTP inh, OX1R antag-2)
COc1ccc(-c2nc3nc(N)nn3cc2C)cc1F	none
O=[N+]([O-])c1ccc(NN=CC2CCCCCC2)c([N+](=O)[O-])c1	none (no result: GPR7 antag, OX1R antag-1, CHO parental Ca, OX1R antag-2)
NS(=O)(=O)c1ccc(N=Nc2ccc(=O)[nH]c2O)cc1	OX1R antag-1 74.4
Cc1ccc(S(=O)(=O)N(C)CC(=O)NNC(=O)Cc2cccc(F)c2)cc1	none (no result: GPR7 antag)
O=C(Nc1ccc(S(=O)(=O)Nc2ccccc2)cc1)c1ccc(CN2CCOCC2)cc1	GPR7 antag 50
Cc1nc(Cl)sc1C(=O)Nc1cccc2ccccc12	none
O=C(CN1C(=O)C(=O)c2ccccc21)OCN1C(=O)c2ccccc2C1=O	OX1R antag-1 44
Nc1c(Cl)ncnc1N/N=C/c1ccc2ccccc2n1	OX1R antag-1 75
Nc1c(N2CCOCC2)cc(Cl)c2nonc12	none
COC1=CC(=O)OC(c2ccco2)C1 (configuration not stated)	none (no result: GPR7 antag, OX1R antag-1, CHO parental Ca, OX1R antag-2)
COc1cccc(C(=O)NCC2CCCN2S(=O)(=O)c2cccs2)c1 (configuration not stated)	none (no result: GPR7 antag)
CCN1CCN(c2cc(N3CCN(C(=O)c4ccco4)CC3)c3c4c(onc24)-c2ccccc2C3=O)CC1	OX1R antag-1 69
CCOC(=O)c1c(C)n(C)c2ccc(OC(=O)c3ccoc3)cc12	GPR7 antag 16
COc1cccc(/C=N/NC(=O)c2cc3c(OC)ccc(OC)c3[nH]2)c1O	OX1R antag-1 48
CC1(C(=O)NS(=O)(=O)C2CC2)CCN(C(=O)c2ccccc2C(F)(F)F)C1 (configuration not stated)	none (no result: GPR7 antag, OX1R antag-1, CHO parental Ca, OX1R antag-2)
CCC(C)(C)n1nnnc1C(c1cccnc1)N1CCN(c2cccc(C(F)(F)F)c2)CC1 (configuration not stated)	none
CCc1ccccc1NC(=O)CNC(=O)c1cc(C2CC2)nc2c1cnn2C(C)C	OX1R antag-1 38 (no result: GPR7 antag)
CN1C(=O)c2ccc(C(=O)Nc3nccs3)cc2C1=O	OX1R antag-1 73
